Measurements pooled from the literature.
Compare with care: the assays were run in different laboratories.
KDR: Vascular endothelial growth factor receptor 2 (KDR, Homo sapiens, UniProt P35968)
PADI1: Protein-arginine deiminase type-1 (PADI1, Homo sapiens, UniProt Q9ULC6)
CDK16: Cyclin-dependent kinase 16 (CDK16, Homo sapiens, UniProt Q00536)
ATAD2 bromodomain: ATPase family AAA domain-containing protein 2, bromodomain (ATAD2, Homo sapiens, UniProt Q6PL18)

Structure (SMILES) | target | assay | test system | setting | quantity | value
COc1ccc(C=NNC(=O)c2sc(Nc3ccccc3)c(C(=O)Nc3ccc(OC)cc3)c2NC(C)=O)cc1 | KDR | enzyme activity, inhibitor |  | 10 µM | remaining activity | 48.6%
CC(C)(C)n1nnc([C@H](CCCNC(=N)CF)NC(=O)c2ccc(-c3ccccc3)cc2)n1 | PADI1 | enzyme activity, inhibitor |  |  | kinact/KI | 14.4 M⁻¹ s⁻¹
COc1ccc(NC(=O)c2c(Nc3ccccc3)sc(C(=O)NN=Cc3cc(OC)c(OC)c(OC)c3)c2NC(C)=O)cc1 | KDR | enzyme activity, inhibitor |  | 10 nM | remaining activity | 100%
Cn1c2c(Cl)c(Cl)ccc2c2cc[nH]c(=O)c21 | CDK16 | thermal stability, DSF |  | 10 µM | ΔTm | 0 °C
CN(C)C1CCN(CC#Cc2nn(C3CCCC3)c3nc(NCc4ccccc4)ncc23)C1 (stereo not shown) | Dual specificity mitogen-activated protein kinase kinase 1 (MAP2K1, Homo sapiens, UniProt Q02750) | enzyme activity, inhibitor, FRET |  | 1 µM | inhibition | 9%
NS(=O)(=O)c1ccc(Nc2nc(-c3ccc(F)cc3)c3ccccc3n2)cc1 | ATPase family AAA domain-containing protein 2 (ATAD2, Homo sapiens, UniProt Q6PL18) | binding, competition with immobilised ligand |  | 1 µM | remaining binding | 85%
Cc1cnc(Nc2ccc(OCCN3CCCC3)cc2)nc1Nc1cccc(S(=O)(=O)NC(C)(C)C)c1 | ATAD2 bromodomain | thermal stability, DSF |  | 10 µM | ΔTm | -0.25 °C
NCCCC[C@H](NC(=O)[C@@H]1CCCN1C(=O)[C@@H]1CSSC[C@H](N)C(=O)N[C@@H](Cc2ccc(O)cc2)C(=O)N[C@@H](Cc2ccccc2)C(=O)N[C@@H](CCC(N)=O)C(=O)N[C@@H](CC(N)=O)C(=O)N1)C(=O)NCC(N)=O | Vasopressin V1a receptor (AVPR1A, Homo sapiens, UniProt P37288) | calcium signal, agonist | CHO-S |  | Emax | ~100%
CC(C)(C)n1nnc([C@H](CCCNC(=N)CCl)NC(=O)c2ccccc2)n1 | PADI1 | enzyme activity, inhibitor |  |  | kinact/KI | 52.4 M⁻¹ s⁻¹
COc1ccc(NC(=O)c2c(Nc3ccccc3)sc(C#N)c2NC(=O)CNc2ccc(Cl)cc2)cc1 | KDR | enzyme activity, inhibitor |  | 10 µM | remaining activity | 29.6%
CC(C)(C)n1nnc([C@H](CCCNC(=N)CF)NC(=O)c2ccccc2C(=O)O)n1 | PADI1 | enzyme activity, inhibitor |  |  | kinact/KI | 1670 M⁻¹ s⁻¹
Cc1ccc(C(=O)NCc2ccsc2)cc1C#Cc1cn(C(C)C)c2ncnc(N)c12 | [Pyruvate dehydrogenase (acetyl-transferring)] kinase isozyme 2, mitochondrial (PDK2, Homo sapiens, UniProt Q15119) | enzyme activity, inhibitor |  | 1 µM | activity vs control | 91%
Cn1c2c(c3ccc(Cl)c(Cl)c31)C(C#N)C1(CCNCC1)NC2=O (racemic) | CDK16 | thermal stability, DSF |  | 10 µM | ΔTm | 2.6 °C
Cc1ccc(C(=O)Nc2ccc(CN3CCN(C)CC3)c(C(F)(F)F)c2)cc1C#Cc1cnc2cccnn12 | Phosphatidylinositol 4,5-bisphosphate 3-kinase catalytic subunit alpha isoform (PIK3CA, Homo sapiens, UniProt P42336, H1047L) | enzyme activity, inhibitor |  | 23.5 nM | remaining activity | 70%
COc1ccc(NC(=O)c2c(Nc3ccccc3)sc(C(=O)NN=Cc3ccc(OC)c(O)c3)c2NC(C)=O)cc1 | KDR | enzyme activity, inhibitor |  | 10 nM | remaining activity | 99%
C[S+]([O-])c1ccc(-c2nc(-c3ccncc3)c(-c3ccc(F)cc3)[nH]2)cc1 (stereo not shown) | ATAD2 bromodomain | thermal stability, DSF |  | 10 µM | ΔTm | -1.47 °C
N=C(CF)NCCC[C@H](NC(=O)c1ccc(-c2ccccc2)cc1)c1nn[nH]n1 | PADI1 | enzyme activity, inhibitor |  |  | kinact/KI | 13.7 M⁻¹ s⁻¹
O=C(O)c1ccc2c(c1)nc(NCCc1cccc(Cl)c1)c1ncncc12 | Dual specificity tyrosine-phosphorylation-regulated kinase 2 (DYRK2, Homo sapiens, UniProt Q92630) | enzyme activity, inhibitor, radiometric |  | 1 µM | remaining activity | 76%
Nc1ncnc2occ(-c3ccc(NC(=O)Nc4cc(C(F)(F)F)ccc4F)cc3)c12 | 1-phosphatidylinositol 3-phosphate 5-kinase (PIKFYVE, Homo sapiens, UniProt Q9Y2I7) | cell-free assay |  | 20 µM | remaining signal | 19%
COc1ccc(NC(=O)c2c(Nc3ccccc3)sc(C(=O)NN=Cc3ccc(Cl)cc3)c2NC(C)=O)cc1 | KDR | enzyme activity, inhibitor |  | 1 µM | remaining activity | 83.7%
N=C(CF)NCCC[C@H](NC(=O)c1ccccc1C(=O)O)c1nn[nH]n1 | PADI1 | enzyme activity, inhibitor |  |  | kinact/KI | 1360 M⁻¹ s⁻¹
COc1ccc(NC(=O)c2c(Nc3ccccc3)sc(C#N)c2NC(=O)CNc2ccc([N+](=O)[O-])cc2)cc1 | KDR | enzyme activity, inhibitor |  | 100 µM | remaining activity | 68.8%
CC(C)(C)n1nnc([C@H](CCCNC(=N)CCl)NC(=O)c2ccc(-c3ccccc3)cc2)n1 | PADI1 | enzyme activity, inhibitor |  |  | kinact/KI | 46.2 M⁻¹ s⁻¹
COc1ccc(NC(=O)c2c(Nc3ccccc3)sc(C#N)c2NC(=O)CNc2ccc(Br)cc2)cc1 | KDR | enzyme activity, inhibitor |  | 0.1 µM | remaining activity | 66.2%
CC1(C)NC(=O)c2[nH]c3c(Cl)c(Cl)ccc3c2C1C#N (stereo not shown) | CDK16 | thermal stability, DSF |  | 10 µM | ΔTm | 0.4 °C
